Values after ≈ are worked out from the molar mass of the structure shown.
Key:
[1] = system: Bacillus cereus (ATCC 11778); experiment: Micro-broth dilution assay; type: cell-based; settings: ATCC11778, read-out: MIC BC
[2] = system: Escherichia coli (ATCC 25922); experiment: Micro-broth dilution assay; type: cell-based; settings: ATCC25922, read-out: MIC EC
[3] = system: glioblastoma (U-87 MG) cells; experiment: MTT cytotoxicity assay, U-87 MG; type: cell-based, human; settings: for IC50: Homo sapiens, U-87 MG, 96 h, read-out: IC50 U87; for SI U87 (selectivity index): IC50 in HDF / IC50 in U87, 96 h
In short: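 U-87 MG cells were cultured in DMEM with 10% FCS, 2 mM L-glutamine and 1% penicillin-streptomycin at 37 °C, 5% CO2. Seeding was 1 × 10^4 cells/ml; after overnight adherence, test compound diluted in medium (six final levels, 1–600) was applied for 96 h alongside DMSO-matched and cisplatin controls. Read-out: MTT 5 mg/ml for 4 h, DMSO solubilisation, A540, in triplicate, IC50 fitted. SI = IC50 in HDF / IC50 in U87.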

[4] = system: human dermal fibroblast (HDF, human dermal cell line); experiment: MTT cytotoxicity assay, normal cells; type: cell-based; settings: Homo sapiens, Fibroblast, 96 h, read-out: IC50 HDF
In short: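 Human dermal fibroblasts were maintained in DMEM with 10% FCS, 2 mM L-glutamine and 1% penicillin-streptomycin (37 °C, 5% CO2). They were seeded at 1 × 10^4 cells/ml, allowed to adhere overnight, then treated 96 h with serially diluted test compound (six final levels, 1–600) beside DMSO-matched vehicle and cisplatin controls. Then MTT 5 mg/ml was added for 4 h, formazan taken up in DMSO, and absorbance read at 540 nm, in triplicate. IC50 was fitted.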

[5] = system: Staphylococcus aureus (ATCC 10145); experiment: Micro-broth dilution assay; type: cell-based; settings: ATCC10145, read-out: MIC SA
[6] = ABTS radical scavenging assay
[7] = system: B. subtilis (ATCC 6633); experiment: Micro-broth dilution assay; type: cell-based; settings: Bacillus subtilis, ATCC6633, read-out: MIC BS
[8] = DPPH radical scavenging assay
[9] = system: B. subtilis (ATCC 6633); experiment: Agar diffusion test, B. subtilis; type: cell-based; settings: Bacillus subtilis, ATCC6633, read-out: Zone of inhibition BS
[10] = system: Pseudomonas aeruginosa (ATCC 13048); experiment: Micro-broth dilution assay; type: cell-based; settings: ATCC13048, read-out: MIC PA
[11] = system: breast cancer (MCF7) cells; experiment: MTT cytotoxicity assay, MCF7; type: cell-based, human; settings: for IC50: Homo sapiens, MCF7, 96 h, read-out: IC50 MCF-7; for SI MCF-7 (selectivity index): IC50 in HDF / IC50 in MCF-7, 96 h
In short: (§1)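 Cells were grown in RPMI 1640 with 10% FCS, 2 mM L-glutamine and 1% penicillin-streptomycin at 37 °C under 5% CO2. They were seeded at 1 × 10^4 cells/ml, left overnight to adhere, and exposed 96 h to test compound diluted in medium (six final levels, 1–600), with DMSO-matched and cisplatin controls. MTT at 5 mg/ml was added for 4 h, formazan dissolved in DMSO, and A540 read, in triplicate. IC50 was fitted from the data. SI = IC50 in HDF / IC50 in this line.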

[12] = system: non-small cell lung cancer (A549) cells; experiment: MTT cytotoxicity assay, A549; type: cell-based, human; settings: for IC50: Homo sapiens, A549, 96 h, read-out: IC50 A549; for SI A549 (selectivity index): IC50 in HDF / IC50 in A549, 96 h
In short: as §1

[13] = system: Bacillus cereus (ATCC 11778); experiment: Agar diffusion test, B. cereus; type: cell-based; settings: ATCC11778, read-out: Zone of inhibition BC
[14] = system: cancer cell lines (U87, MCF-7 and A549) compared to normal cells (HDF); experiment: MTT cytotoxicity, cancer cell lines compared to normal cells; type: cell-based, human; settings: 96 h treatment
In short: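 A549 and MCF7 grown in RPMI 1640, HDF and U87 in DMEM, each with 10% FCS, 2 mM L-glutamine, 1% pen-strep, 37 °C, 5% CO2. Cells at 1 × 10^4 cells/ml were adhered overnight, then exposed 96 h to test compound (final 1–600 […] in medium). Controls were blank, untreated, DMSO-matched and cisplatin (1–100 μM/mL). MTT 5 mg/ml for 4 h; DMSO-solubilised formazan read at 540 nm, triplicate. IC50 from curve fitting; selectivity index = HDF IC50 / cancer-line IC50.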

[15] = system: Gram-positive and Gram-negative bacterial test strains; experiment: Antibacterial activity, whole panel of test strains; type: cell-based
In short: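 Disc diffusion followed CLSI (2012). Test compound at 10, 50 and 100 μg/disc was loaded on 6-mm blank filter discs laid on Mueller Hinton agar seeded at 10^6 cells/ml. Strains were S. aureus ATCC 10145, B. cereus ATCC 11778, B. subtilis ATCC 6633, P. aeruginosa ATCC 13048 and E. coli ATCC 25922. Inhibition zones were recorded.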

MIC [1] [µg/mL] | MIC [2] [µg/mL] | MIC [5] [µg/mL] | IC50 ± SD, ABTS [6] [µg/mL] | MIC [7] [µg/mL] | IC50 ± SD, DPPH [8] [µg/mL] | MIC [10] [µg/mL] | SMILES | IC50 [3] [µM] | SI U87 (selectivity index) [3] | IC50 [4] [µM] | % inhibition ±SD, ABTS ([6]; 5 μg/ml) [%] | % inhibition ±SD, ABTS ([6]; 10 μg/ml) [%] | % inhibition ±SD, ABTS ([6]; 25 μg/ml) [%] | % inhibition ±SD, ABTS ([6]; 50 μg/ml) [%] | % inhibition ±SD, ABTS ([6]; 100 μg/ml) [%] | % inhibition ±SD, DPPH ([8]; 5 μg/ml) [%] | % inhibition ±SD, DPPH ([8]; 10 μg/ml) [%] | % inhibition ±SD, DPPH ([8]; 25 μg/ml) [%] | % inhibition ±SD, DPPH ([8]; 50 μg/ml) [%] | % inhibition ±SD, DPPH ([8]; 100 μg/ml) [%] | further results
> 500 | > 500 | > 500 | 24.2 ± 1.0 (≈ 42 µM) | > 500 | 18.5 ± 1.6 (≈ 32.1 µM) | > 500 | COC(=O)c1cn(C2CC2)c2cc(N3CCN(C(=O)c4c(C)nnn4-c4ccc([N+](=O)[O-])cc4)CC3)c(F)cc2c1=O [Compound 6e, methyl 7-(4-(1-(4-nitrophenyl)-4-methyl-1H-1,2,3-triazole-5-carbonyl)piperazin-1-yl)-1-cyclopropyl-6-fluoro-4-oxo-1,4-dihydroquinoline-3-carboxylate] | 45 ± 7.1 | 1.8 | 83 ± 5.8 | 14.9 ± 1.4 | 37.0 ± 0.2 | 50.3 ± 0.5 | 71.2 ± 0.2 | 74.3 ± 0.4 | 17.1 ± 0.6 | 33.8 ± 0.5 | 54.5 ± 0.4 | 60.7 ± 0.8 | 67.9 ± 0.6 | zone of inhibition at 100 µg/disc [9]: 9.6 ± 0.6 mm; zone of inhibition at 300 µg/disc [9]: 13.1 ± 0.3 mm; zone of inhibition at 500 µg/disc [9]: 14.3 ± 0.6 mm; IC50 [11]: 58.6 ± 5.9 µM; SI MCF-7 (selectivity index) [11]: 1.4; IC50 [12]: 79 ± 4.7 µM; SI A549 (selectivity index) [12]: 1.1; zone of inhibition at 100 µg/disc [13]: 10.3 ± 0.6 mm; zone of inhibition at 300 µg/disc [13]: 11.3 ± 0.6 mm; zone of inhibition at 500 µg/disc [13]: 13.3 ± 0.6 mm
> 500 | > 500 | > 500 | 39.2 ± 2.1 (≈ 71.5 µM) | > 500 | 56.2 ± 2.1 (≈ 102 µM) | > 500 | COC(=O)c1cn(C2CC2)c2cc(N3CCN(C(=O)c4c(C)nnn4-c4ccc(F)cc4)CC3)c(F)cc2c1=O [Compound 6f, methyl 7-(4-(1-(4-fluorophenyl)-4-methyl-1H-1,2,3-triazole-5-carbonyl)piperazin-1-yl)-1-cyclopropyl-6-fluoro-4-oxo-1,4-dihydroquinoline-3-carboxylate] | 7.9 ± 2.3 | 18 | 142 ± 4.1 | 13.3 ± 0.6 | 29.7 ± 0.7 | 46.1 ± 0.1 | 54.1 ± 0.7 | 64.2 ± 0.4 | 10.6 ± 0.9 | 20.7 ± 0.8 | 39.5 ± 0.5 | 48.9 ± 0.4 | 66.9 ± 0.3 | cytotoxic / anti-proliferative activity in words [14]: significant cytotoxic activity against only U-87 and MCF-7 cancer cell lines; IC50 [11]: 10.6 ± 3 µM; SI MCF-7 (selectivity index) [11]: 13.3; IC50 [12]: 104 ± 4.5 µM; SI A549 (selectivity index) [12]: 1.4; antibacterial activity in words [15]: deprived of any antibacterial activity
– | – | – | 2.7 ± 0.2 (≈ 10.8 µM) | – | 5.2 ± 0.3 (≈ 20.8 µM) | – | Cc1c(C)c2c(c(C)c1O)CCC(C)(C(=O)O)O2 (stereo not shown) [Trolox®, reference compound] | – | – | – | – | – | – | – | – | – | – | – | – | – | –
